A selection: hits, their analogues and other compounds. The true share with any hit is near 2.5%.
SENP6 inh: inhibitors of human SENP6 protease; Q9GZR1; Recombinant SENP6 catalytic domain, aminoluciferin luminescence; inhibition, % at 10 µM; 330,000 compounds, 1.8% hits; AID 2599;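 active = inhibition above about 50% at the single tested dose, limit read from the data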;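 note: plate controls were DMSO wells with enzyme for no effect and DMSO wells lacking enzyme for full effect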
SENP1 inh: blocks the human SENP1 SUMO protease catalytic domain; inhibition, % at 10 µM; 360,000 compounds, 0.21% hits; AID 624204; recombinant SENP1 catalytic domain, CyPet-SUMO1-YPet FRET cleavage;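 active = inhibition at least 30% at 10 µM, raw YFP signal under a set limit, fluorescence ratio 0.5 to 1.5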;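 note: 0% = enzyme with DMSO and 100% = no enzyme wells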
Target sequence (Q9P0U3 419-644 limits assumed): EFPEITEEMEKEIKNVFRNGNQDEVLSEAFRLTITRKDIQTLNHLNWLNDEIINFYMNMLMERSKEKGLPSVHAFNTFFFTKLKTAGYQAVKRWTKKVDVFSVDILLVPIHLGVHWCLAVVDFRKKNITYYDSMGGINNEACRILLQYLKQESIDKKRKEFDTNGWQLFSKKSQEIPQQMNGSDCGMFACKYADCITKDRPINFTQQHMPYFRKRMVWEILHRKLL
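Test system: human SENP1 catalytic domain; medium: Tris pH 8 buffer plus EDTA, NaCl, BME, BSA, NP40, catalase; incubation: 50 min reaction at room temperature; technique: FRET, CFP and YFP emission; controls: no-enzyme low control and enzyme-plus-DMSO high control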
SENP8 block-1: SENP8 protease inhibition. Q96LD8. purified SENP8, Z-RLRGG-aminoluciferin cleavage, luminescence. inhibition, % at 10 µM. 330,000 compounds, 1.2% hits; in the data active = inhibition above about 50%
Target sequence (Q96LD8 whole entry, looked up): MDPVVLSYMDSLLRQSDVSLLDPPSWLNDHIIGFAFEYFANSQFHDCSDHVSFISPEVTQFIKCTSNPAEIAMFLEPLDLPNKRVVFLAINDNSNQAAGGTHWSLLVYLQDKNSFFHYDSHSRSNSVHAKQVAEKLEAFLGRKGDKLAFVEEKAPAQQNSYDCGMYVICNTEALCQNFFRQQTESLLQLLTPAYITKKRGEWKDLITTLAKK
SENP7 inh: SENP7 protease inhibition; inhibition, % at 5 µM; recombinant SENP7, Z-RLRGG-aminoluciferin luminescence, 40 min; Q9BQF6; 330,000 compounds, 1.5% hits;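 active = inhibition above about 50% at the single test dose, limit read from the data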;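 note: plate controls were DMSO with enzyme for no effect and no enzyme buffer wells for full effect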
SENP8 block-2: blocks human SENP8 cleavage of Nedd8 substrate; inhibition, % at 20 µM; recombinant SENP8, Nedd8 substrate fluorescence; Q96LD8; AID 602440; 360,000 compounds, 0.64% hits; in the data active = inhibition mostly above about 40%, no sharp cut-off; inactive = mostly below about 27%
SENP8 conf: confirmation of human SENP8 protease inhibitors. shares compounds with SENP7 inh. inhibition, % at 12.5 µM. 6,200 compounds, 40% hits. Recombinant SENP8, Z-RLRGG-aminoluciferin luminescence, 60 min;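 active = mean inhibition across replicates above about 50%, limit read from the data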
SENP6 confirm: human SENP6 inhibition, confirmed. recombinant SENP6, Z-RLRGG-aminoluciferin luminescence. shares compounds with SENP7 inh. inhibition, % at 12.5 µM. 6,200 compounds, 58% hits
SENP7 confirm: confirmation of human SENP7 protease inhibitors. shares compounds with SENP7 inh. recombinant SENP7, Z-RLRGG-aminoluciferin luminescence, 40 min. inhibition, % at 12.5 µM. 6,200 compounds, 69% hits
Casp3 SENP sel: inhibits human caspase-3 in SENP selectivity test; shares compounds with SENP7 inh; purified caspase-3, Z-DEVD-aminoluciferin luminescence, 60 min; inhibition, % at 12.5 µM; 6,200 compounds, 60% hits; AID 488918;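 active = mean inhibition above about 50%, limit read from the data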;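 note: plate controls were enzyme with DMSO for no effect and wells without caspase-3 for full effect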
Target sequence (P42574 28-227 limits assumed): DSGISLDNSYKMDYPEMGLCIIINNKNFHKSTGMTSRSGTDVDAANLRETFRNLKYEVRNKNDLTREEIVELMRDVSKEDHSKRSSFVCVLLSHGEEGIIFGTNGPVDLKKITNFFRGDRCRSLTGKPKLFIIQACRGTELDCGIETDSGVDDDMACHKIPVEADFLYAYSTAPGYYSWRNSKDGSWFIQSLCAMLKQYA
Luc interf: counter-screen for SENP inhibitors: luminescence interference; inhibition, % at 12.5 µM; shares compounds with SENP7 inh; Pre-incubated SENP8/Z-RLRGG-aminoluciferin, luciferase luminescence interference; AID 488919; 6,200 compounds, 39% hits;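 active = mean inhibition above about 50% when retested at one dose, limit read from the data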;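 note: plate controls were DMSO wells with completed reaction for no effect and substrate without enzyme for full effect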
Numbers without * were called inactive.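 Rule for the calls, unless noted: active = mean inhibition above about 50% in the one-dose retest (limit read from the data); inactive = the rest.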

Screening CCCc1cc(C(=O)Nc2cccc(-c3nn[nH]n3)c2)sc1C returned SENP1 inh 1.9 and SENP8 block-2 -3.4.
For Cc1cccc(C(=O)n2c(=S)nc3cc(C)ccn32)c1 the results were SENP6 inh 74.8*, SENP1 inh 0.5, SENP8 block-1 57.8*, SENP7 inh 81.2*, SENP8 block-2 -20.1, SENP8 conf 63.3*, SENP6 confirm 71.6*, SENP7 confirm 86.7*, Casp3 SENP sel 45.9 and Luc interf 30.5.
CC(NC(=O)Cc1ccsc1)c1ccc(Cl)cc1Cl (stereo unspecified) was read as SENP6 inh 20.4, SENP1 inh 1.0, SENP8 block-1 5.2, SENP7 inh -4.8 and SENP8 block-2 4.0.
Screening Cc1cc(NS(=O)(=O)c2ccc(NC(=O)c3cnc4scc(C)n4c3=O)cc2)nc(C)n1 returned SENP6 inh 10.7, SENP1 inh 1.0, SENP8 block-1 9.6, SENP7 inh 8.2 and SENP8 block-2 -254.1.
For Cc1cccc(-c2nc(=S)c3c(o2)CCCC3)c1 the results were SENP6 inh 61.8*, SENP1 inh 1.2, SENP8 block-1 51.9*, SENP7 inh 72.1*, SENP8 block-2 4.7, SENP8 conf 52.3*, SENP6 confirm 49.1, SENP7 confirm 75.7*, Casp3 SENP sel 42.6 and Luc interf 51.4*.
For NC(=O)c1ccccc1N/C=C/C(=O)c1ccco1 the results were SENP6 inh 72.6*, SENP1 inh -68.1, SENP8 block-1 47.9, SENP7 inh 41.7, SENP8 block-2 -398.0, SENP8 conf 71.8*, SENP6 confirm 69.3*, SENP7 confirm 86.9*, Casp3 SENP sel 86.1* and Luc interf 71.6*.
For O=C(OCc1ccc(COC(=O)c2cccnc2Cl)cc1)c1cccnc1Cl the results were SENP6 inh -8.0, SENP1 inh 3.0, SENP8 block-1 -22.4, SENP7 inh -4.1 and SENP8 block-2 1.2.
For Cc1ccc(Nc2nnc(-c3ccncc3)s2)c(Br)c1 the results were SENP6 inh 3.5, SENP1 inh 1.5, SENP8 block-1 4.4, SENP7 inh 11.7 and SENP8 block-2 7.4.
`CC(C)(C)n1nnnc1C(c1cccc(C(F)(F)F)c1)N1CCC(O)CC1` (stereo unspecified) gave SENP6 inh -14.0, SENP1 inh -0.9, SENP8 block-1 2.1, SENP7 inh -0.6 and SENP8 block-2 -0.6.
`Oc1ccccc1C=NCCN=Cc1ccccc1O` gave SENP6 inh 7.6, SENP1 inh -5.4, SENP8 block-1 -1.4, SENP7 inh 5.2 and SENP8 block-2 16.9.
Screening CCCCOc1ccc(C(=O)Nc2ccncc2)cc1 returned SENP6 inh 57.0*, SENP1 inh -1.0, SENP8 block-1 42.5, SENP7 inh 37.6, SENP8 block-2 13.0, SENP8 conf 45.1, SENP6 confirm 40.2, SENP7 confirm 77.0*, Casp3 SENP sel 52.2* and Luc interf 22.1.
For COc1ccc(Nc2nc3ccccc3n2C)cc1 the results were SENP6 inh 55.5*, SENP1 inh 0.9, SENP8 block-1 32.7, SENP7 inh 34.8, SENP8 block-2 12.2, SENP8 conf 20.6, SENP6 confirm 22.4, SENP7 confirm 69.0*, Casp3 SENP sel 71.5* and Luc interf 48.9.
O=C(Oc1cccc(-c2cnc3ccccc3n2)c1)c1ccco1 was read as SENP6 inh 60.1*, SENP1 inh -1.8, SENP8 block-1 59.1*, SENP7 inh 51.8*, SENP8 block-2 -16.9, SENP8 conf 17.9, SENP6 confirm 44.6, SENP7 confirm 76.1*, Casp3 SENP sel 61.0* and Luc interf 13.4.
For Cc1cc(NS(=O)(=O)c2ccc(NC(=O)NC3CCCCC3)cc2)no1 the results were SENP6 inh 26.0, SENP1 inh -6.2, SENP8 block-1 -2.6, SENP7 inh 2.9 and SENP8 block-2 11.9.
`O=C(O)c1ccc(-c2noc(-c3ccccc3F)n2)cc1` gave SENP6 inh 99.0*, SENP1 inh 3.8, SENP8 block-1 96.0*, SENP7 inh 98.7*, SENP8 block-2 6.7, SENP8 conf 100.0*, SENP6 confirm 100.9*, SENP7 confirm 104.0*, Casp3 SENP sel 100.0* and Luc interf 95.1*.
`C/C(=N\NC(=O)Cc1csc(N2CCOCC2)n1)c1ccccc1` gave SENP6 inh -6.2, SENP1 inh 1.9, SENP8 block-1 0.5, SENP7 inh 13.6 and SENP8 block-2 10.8.
Cc1[nH]n(-c2ccccc2)c(=O)c1N=Nc1ccc(C(=O)O)cc1 was read as SENP6 inh -11.4, SENP1 inh 4.1, SENP8 block-1 2.4, SENP7 inh 8.4 and SENP8 block-2 27.9.
`COc1ccccc1N=Nc1nc(-c2ccccc2)c(-c2ccccc2)[nH]1` gave SENP1 inh 17.3 and SENP8 block-2 29.4.
For O=C(c1ccc(F)cc1)N1CCC2(CC1)NCCc1[nH]cnc12 the results were SENP6 inh -7.6, SENP1 inh 1.7, SENP8 block-1 -1.6, SENP7 inh 2.8 and SENP8 block-2 7.6.
`COc1cc(/C=C(\NC(=O)c2ccccc2)C(=O)N2CC3CC(C2)c2cccc(=O)n2C3)cc(OC)c1OC` (stereo unspecified) gave SENP6 inh -0.4, SENP1 inh 1.6, SENP8 block-1 -8.2, SENP7 inh -1.8 and SENP8 block-2 15.4.
Screening Cc1cc2ncn(S(=O)(=O)c3ccc(S(=O)(=O)N4CCCCCC4)cc3)c2cc1C returned SENP6 inh -0.2, SENP1 inh 1.1, SENP8 block-1 -7.9, SENP7 inh 67.5*, SENP8 block-2 5.3, SENP8 conf -5.4, SENP6 confirm -0.8, SENP7 confirm 4.5, Casp3 SENP sel 2.9 and Luc interf -2.7.
Screening CCN(CC)S(=O)(=O)c1ccc(C(=O)NC(=S)N2CCCCC2C)cc1 (stereo unspecified) returned SENP1 inh -1.6 and SENP8 block-2 7.9.
COCCNC(=O)c1c(N)n(CCCn2ccnc2)c2nc3ccccc3nc12 was read as SENP6 inh 88.8*, SENP1 inh -19.6, SENP8 block-1 27.6, SENP7 inh 66.8*, SENP8 block-2 -318.0, SENP8 conf 3.5, SENP6 confirm 8.9, SENP7 confirm 9.6, Casp3 SENP sel 4.3 and Luc interf -1.9.

High-throughput results: PubChem, Sanford-Burnham Center for Chemical Genomics
